ChEMBL document CHEMBL3797084, “Design and evaluation of novel oxadiazole derivatives as potential prostate cancer agents” (Bioorg Med Chem Lett, 2016)

Tests used:
[1] = Cytotoxicity against human PC3 cells assessed as growth inhibition after 24 hrs by sulforhodamine B assay; type: functional, cell-based; conditions: PC-3, 24 h
In short: (§1)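 LNCaP and PC-3 were kept as monolayers in RPMI with 10% heat-inactivated FBS and penicillin/streptomycin at 37 °C in 5% CO2. Cells were seeded, left overnight, then treated at various concentrations in triplicate wells for 24 h. They were fixed with 10% TCA for 1 h at 4 °C and stained 10 min with 0.4% SRB in 1% acetic acid. Bound dye was solubilized in Tris-HCl and read at 564 nm. IC50 came from a Boltzmann sigmoidal nonlinear fit, as the mean of at least three experiments.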

LNCaP = experiment: Cytotoxicity against human LNCAP cells assessed as growth inhibition after 24 hrs by sulforhodamine B assay; type: functional, cell-based; in short: as §1
[2] = Cell cycle arrest in human PC3 cells assessed as accumulation at G0/G1 phase at 0.2 uM after 48 hrs by propidium iodide staining-based flow cytometry (reference value: 58%); type: functional; conditions: PC-3
PC-3 [3] = experiment: Induction of apoptosis in human PC3 cells assessed as early apoptotic cells at 0.2 uM after 48 hrs by propidium iodide staining-based flow cytometry (reference value: 4.4%); type: functional
[4] = Cell cycle arrest in human PC3 cells assessed as accumulation at sub G0/G1 phase at 0.2 uM after 48 hrs by propidium iodide staining-based flow cytometry (reference value: 1.6%); type: functional; conditions: PC-3
[5] = Cell cycle arrest in human PC3 cells assessed as accumulation at G2/M phase at 0.2 uM after 48 hrs by propidium iodide staining-based flow cytometry (reference value: 25.1%); type: functional; conditions: PC-3
PC-3 [6] = experiment: Induction of apoptosis in human PC3 cells assessed as late apoptotic cells at 0.2 uM after 48 hrs by propidium iodide staining-based flow cytometry (reference value: 4.2%); type: functional
PC-3 [7] = experiment: Induction of apoptosis in human PC3 cells assessed as necrotic cells at 0.2 uM after 48 hrs by propidium iodide staining-based flow cytometry (reference value: 0.4%); type: functional
[8] = Cell cycle arrest in human PC3 cells assessed as accumulation at S phase at 0.2 uM after 48 hrs by propidium iodide staining-based flow cytometry (reference value: 6.9%); type: functional; conditions: PC-3
PC-3 [9] = experiment: Induction of apoptosis in human PC3 cells assessed as viable cells at 0.2 uM after 48 hrs by propidium iodide staining-based flow cytometry (reference value: 91%); type: functional; conditions: PC-3, 48 h, read-out: Activity

SMILES | IC50 [1] | IC50 (LNCaP) | further results
O=S(=O)(Nc1nnc(-c2ccc3ccccc3c2)o1)c1ccc2ccccc2c1 | 47.8 µM | 3.2 µM | 
O=C(Nc1nnc(-c2ccccc2)o1)c1ccc2ccccc2c1 | 26 µM | 32.3 µM | 
O=S(=O)(Nc1nnc(-c2ccc(C(F)(F)F)cc2)o1)c1ccccc1 | 8.34 µM | 2.5 µM | 
O=C(Nc1nnc(-c2ccccc2)o1)c1ccccc1 | 0.22 µM | 1.33 µM | Activity [2]: 50.8%; Activity (PC-3 [3]): 13.2%; Activity [4]: 12.1%; Activity [5]: 21.2%; Activity (PC-3 [6]): 15.8%; Activity (PC-3 [7]): 21.3%; Activity [8]: 9%; viability at 0.2 µM (PC-3 [9]): 49.7%
O=C(Nc1nnc(-c2ccc3ccccc3c2)o1)c1ccc(C(F)(F)F)cc1 | 11.1 µM | 6.55 µM | 
O=c1[nH]cc(F)c(=O)[nH]1 [FLUOROURACIL] | 0.03 µM | 0.03 µM | 
O=S(=O)(Nc1nnc(-c2ccc(C(F)(F)F)cc2)o1)c1ccc2ccccc2c1 | 22.2 µM | 3.9 µM | 
